Tests used:
[1] = test system: Rattus norvegicus; assay: Maximum fall in systolic blood pressure, intervals from 1 to 6 hours at a dose of 100 mg/kg administered per orally; format: functional, Artery; details: route oral
How it was run: (§1)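 DOCA/NaCl-treated hypertensive rats, kept at least 2 months after surgery (body weight 300–450 g), selected at systolic pressure of 160 mmHg or more. Compound given orally by dosing needle into the esophagus as a solution or suspension in 1% w/v methylcellulose. Systolic pressure measured by tail-cuff in restrained rats at 33.5 °C, before dosing and at intervals from 1 to 6 h; each reading was the mean of at least six recordings.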

[2] = test system: Rattus norvegicus; assay: Maximum fall in systolic blood pressure, intervals from 1 to 6 hours at a dose of 10 mg/kg administered per orally; format: functional, Artery; details: route oral; how it was run: as §1
[3] = test system: Rattus norvegicus; assay: Maximum fall in systolic blood pressure at interval from 1 to 6 hours at a dose of 1 mg/kg when administered perorally in rats; format: functional, Artery; details: route oral; how it was run: as §1
[4] = test system: Rattus norvegicus; assay: Maximum fall in systolic blood pressure at interval from 1 to 6 hours at a dose of 3 mg/kg when administered perorally in rats; format: functional, Artery; details: route oral; how it was run: as §1
[5] = test system: Rattus norvegicus; assay: Maximum fall in systolic blood pressure at interval from 1 to 6 hours at a dose of 30 mg/kg when administered perorally in rats; format: functional, Artery; details: route oral; how it was run: as §1
[6] = test system: Rattus norvegicus; assay: Maximum fall in systolic blood pressure at interval from 1 to 6 hours at a dose of 0.3 mg/kg when administered perorally in rats; format: functional, Artery; details: route oral; how it was run: as §1
[7] = test system: Rattus norvegicus; assay: Maximum fall in systolic blood pressure at interval from 1 to 6 hours at a dose of 300 mg/kg when administered perorally in rats; format: functional, Artery; details: route oral; how it was run: as §1
[8] = species: Rattus norvegicus; assay: Compound was tested at 9.7e-6M for inhibition of spontaneous activity in rat isolated portal vein

Row | SMILES | Max fall in blood pressure [1] | Max fall in blood pressure [2] | Max fall in blood pressure [5] | other results
1 | CC1(C)Oc2ccc(C(N)=O)cc2[C@@H](N2CCCC2)[C@@H]1O.CS(=O)(=O)O | 21 mmHg |  |  | 
2 | CC(=O)Nc1ccc2c(c1)[C@@H](N1CCCCC1)[C@H](O)C(C)(C)O2.CS(=O)(=O)O | 14 mmHg | 6 mmHg |  | 
3 | CC1(C)Oc2ccc([N+](=O)[O-])cc2[C@@H](N2C3CCCC2CCC3)[C@@H]1O.CS(=O)(=O)O |  | 20 mmHg |  | 
4 | CC1(C)Oc2ccc([N+](=O)[O-])cc2[C@@H](N2CCCC2)[C@@H]1O.CS(=O)(=O)O |  | 98 mmHg |  | Max fall in blood pressure [3]: 52 mmHg; Max fall in blood pressure [4]: 79 mmHg
5 | C/C(=N\O)c1ccc2c(c1)[C@@H](N1CCCCC1)[C@H](O)C(C)(C)O2.CS(=O)(=O)O | 74 mmHg | 17 mmHg | 80 mmHg | 
6 | CC1(C)Oc2ccc([N+](=O)[O-])cc2[C@@H](NC2CC2)[C@@H]1O.CS(=O)(=O)O | 95 mmHg | 31 mmHg |  | 
7 | COC(=O)c1ccc2c(c1)[C@@H](N1CCCC1)[C@H](O)C(C)(C)O2.CS(=O)(=O)O |  | 58 mmHg | 65 mmHg | Max fall in blood pressure [4]: 14 mmHg
8 | CC(C)(C)N[C@@H]1c2cc([N+](=O)[O-])ccc2OC(C)(C)[C@H]1O.CS(=O)(=O)O | 7 mmHg |  |  | 
9 | CS(=O)(=O)O.Cc1c([N+](=O)[O-])ccc2c1OC(C)(C)[C@@H](O)[C@@H]2N1CCCCC1 | 39 mmHg |  |  | 
10 | CC1(C)Oc2ccc([N+](=O)[O-])cc2[C@@H](N2CCCCC2)[C@@H]1O.CS(=O)(=O)O |  | 105 mmHg |  | Max fall in blood pressure [3]: 28 mmHg; Max fall in blood pressure [4]: 73 mmHg
11 | CC1(C)Oc2ccc(C(=O)O)cc2[C@@H](N2CCCC2)[C@@H]1O |  | 2 mmHg |  | 
12 | CC1(C)Oc2cc([N+](=O)[O-])ccc2[C@@H](N2CCCC2)[C@@H]1O.CS(=O)(=O)O |  | 99 mmHg |  | Max fall in blood pressure [3]: 44 mmHg; Max fall in blood pressure [4]: 90 mmHg
13 | CC1(C)Oc2c(ccc3ccccc23)[C@@H](N2CCCC2)[C@@H]1O | 4 mmHg |  |  | 
14 | CC1(C)Oc2ccc(C(N)=O)cc2[C@@H](N2CCCCC2)[C@@H]1O.CS(=O)(=O)O | 30 mmHg | 9 mmHg |  | 
15 | CN[C@@H]1c2cc([N+](=O)[O-])ccc2OC(C)(C)[C@H]1O.Cl | 43 mmHg |  | 21 mmHg | 
16 | COc1ccc2c(c1)[C@@H](N1CCCC1)[C@H](O)C(C)(C)O2.Cl | 17 mmHg |  | 29 mmHg | 
17 | CC1(C)Oc2ccc(Cl)cc2[C@@H](N2CCCCC2)[C@@H]1O.Cl | 69 mmHg |  | 7 mmHg | 
18 | CC1(C)Oc2cccc(C#N)c2[C@@H](N2CCCCC2)[C@@H]1O.Cl | 33 mmHg | 13 mmHg |  | 
19 | CC1(C)Oc2ccc(C#N)cc2[C@@H](N2CCCCC2)[C@@H]1O.Cl |  | 107 mmHg |  | Max fall in blood pressure [3]: 35 mmHg; Max fall in blood pressure [6]: 29 mmHg; Max fall in blood pressure [4]: 88 mmHg
20 | CC1(C)Oc2ccc([N+](=O)[O-])cc2[C@@H](N2CCCCCC2)[C@@H]1O.Cl | 96 mmHg | 17 mmHg |  | 
21 | CC1(C)Oc2cc([N+](=O)[O-])ccc2[C@@H](N2CCCCC2)[C@@H]1O.Cl | 79 mmHg | 48 mmHg |  | Max fall in blood pressure [4]: 18 mmHg
22 | CCN(CC)[C@@H]1c2cc([N+](=O)[O-])ccc2OC(C)(C)[C@H]1O.Cl | 54 mmHg |  | 34 mmHg | 
23 | Cc1ccc2c(c1)[C@@H](N1CCCCC1)[C@H](O)C(C)(C)O2.Cl | 43 mmHg | 34 mmHg | 44 mmHg | 
24 | CC1(C)Oc2ccc([N+](=O)[O-])cc2[C@@H](NCCCO)[C@@H]1O.Cl | 28 mmHg |  |  | 
25 | CC1(C)Oc2cc(C#N)ccc2[C@@H](N2CCCCC2)[C@@H]1O.Cl | 33 mmHg |  | 7 mmHg | 

Row | SMILES | Max fall in blood pressure [1] | Max fall in blood pressure [2] | Max fall in blood pressure [5] | other results
26 | CC1(C)Oc2ccc(F)cc2[C@@H](N2CCCCC2)[C@@H]1O.Cl | 26 mmHg | 16 mmHg |  | 
27 | CC(=O)c1ccc2c(c1)[C@@H](N1CCCCC1)[C@H](O)C(C)(C)O2.Cl | 127 mmHg | 51 mmHg | 65 mmHg | Max fall in blood pressure [4]: 12 mmHg
28 | CC1CCN([C@@H]2c3cc([N+](=O)[O-])ccc3OC(C)(C)[C@H]2O)CC1.Cl |  | 28 mmHg |  | 
29 | CC1(C)Oc2c(C#N)cccc2[C@@H](N2CCCCC2)[C@@H]1O.Cl | 33 mmHg | 5 mmHg |  | 
30 | CC(C)N[C@@H]1c2cc([N+](=O)[O-])ccc2OC(C)(C)[C@H]1O.Cl | 36 mmHg |  |  | Max fall in blood pressure [7]: 69 mmHg
31 | CC1(C)Oc2ccc([N+](=O)[O-])cc2[C@@H](NCCO)[C@@H]1O.Cl | 27 mmHg |  |  | 
32 | CC1(C)Oc2ccc(C#N)cc2[C@@H](N2CCCC2)[C@@H]1O.Cl |  |  |  | Max fall in blood pressure [3]: 43 mmHg; Max fall in blood pressure [6]: 15 mmHg; Inhibition [8]: 32%; Max fall in blood pressure [4]: 117 mmHg
33 | CC1(C)Oc2ccccc2[C@@H](N2CCCC2)[C@@H]1O.Cl | 46 mmHg |  | 10 mmHg | 
34 | CC1(C)Oc2ccc([N+](=O)[O-])cc2[C@@H](N2CCN(c3ccccc3)CC2)[C@@H]1O.Cl |  | 10 mmHg |  | 
35 | CC1(C)Oc2ccc([N+](=O)[O-])cc2[C@@H](NCC2CC2)[C@@H]1O.Cl | 13 mmHg |  |  | 
36 | CC1CCC(C)N1[C@@H]1c2cc([N+](=O)[O-])ccc2OC(C)(C)[C@H]1O.Cl (stereo not given in full) |  |  | 26 mmHg | 
37 | CC(O)c1ccc2c(c1)[C@@H](N1CCCCC1)[C@H](O)C(C)(C)O2.Cl (stereo not given in full) |  | 20 mmHg | 115 mmHg | 
38 | CC1(C)Oc2ccc3ccccc3c2[C@@H](N2CCCCC2)[C@@H]1O.Cl | 4 mmHg |  |  | 
39 | CN(C)[C@@H]1c2cc([N+](=O)[O-])ccc2OC(C)(C)[C@H]1O.Cl | 29 mmHg |  |  | 
40 | CC1(C)Oc2ccc([N+](=O)[O-])cc2[C@@H](N)[C@@H]1O.Cl | 45 mmHg |  | 23 mmHg | 
41 | Cc1ccc2c(c1)[C@@H](N1CCCC1)[C@H](O)C(C)(C)O2.Cl | 9 mmHg |  |  | 
42 | CC(=O)c1ccc2c(c1)[C@@H](N1CCCC1)[C@H](O)C(C)(C)O2.Cl | 78 mmHg | 53 mmHg | 66 mmHg | Max fall in blood pressure [4]: 39 mmHg
43 | CC1(C)Oc2cccc([N+](=O)[O-])c2[C@@H](N2CCCCC2)[C@@H]1O.Cl | 12 mmHg |  |  | 
44 | CC1(C)Oc2ccc([N+](=O)[O-])cc2[C@@H](N2CCOCC2)[C@@H]1O.Cl | 70 mmHg | 23 mmHg | 55 mmHg | 
45 | CC1(C)Oc2ccc(N)cc2[C@@H](N2CCCC2)[C@@H]1O.Cl.Cl | 6 mmHg |  |  | 
46 | CC1(C)Oc2ccc([N+](=O)[O-])cc2[C@@H](NCCN2CCCC2)[C@@H]1O.Cl.Cl | 23 mmHg |  |  | 
47 | CC1(C)Oc2ccc([N+](=O)[O-])cc2[C@@H](N2CCCCCCC2)[C@@H]1O.Cl |  | 53 mmHg | 82 mmHg | Max fall in blood pressure [4]: 34 mmHg
48 | NNc1nncc2ccccc12 [HYDRALAZINE] |  | 113 mmHg |  | Max fall in blood pressure [3]: 32 mmHg; Inhibition [8]: 40%; Max fall in blood pressure [4]: 65 mmHg
49 | COC(=O)C1=C(C)NC(C)=C(C(=O)OC)C1c1ccccc1[N+](=O)[O-] [NIFEDIPINE] |  |  |  | Max fall in blood pressure [3]: 33 mmHg; Max fall in blood pressure [6]: 20 mmHg; Max fall in blood pressure [4]: 51 mmHg
